From PMC5481492 (Chemico-biological interactions, 2016)
Read-outs that look alike come from different tables or passages of the source.

Assays:
[1] = target: T1, horse liver ADH1E S48T (Equus caballus, UniProt P00327, S49T); test: Steady-state kinetics, S48T enzyme; assay type: biochemical; details: for Michaelis constant for coenzyme (Ka NAD+, Kq NADH) / Ki / Turnover number (V1/Et ethanol oxidation, V2/Et acetaldehyde reduction): pH 8.0, 25 °C; for Michaelis constant for coenzyme (Ka NAD+, Kq NADH): both substrates varied; for Ki: read-out: Inhibition constant for coenzyme (Kia NAD+, Kiq NADH); for Ratio of V/Km for (R)- to (S)-enantiomers: enantioselectivity
T1 sequence (P00327 whole entry S49T): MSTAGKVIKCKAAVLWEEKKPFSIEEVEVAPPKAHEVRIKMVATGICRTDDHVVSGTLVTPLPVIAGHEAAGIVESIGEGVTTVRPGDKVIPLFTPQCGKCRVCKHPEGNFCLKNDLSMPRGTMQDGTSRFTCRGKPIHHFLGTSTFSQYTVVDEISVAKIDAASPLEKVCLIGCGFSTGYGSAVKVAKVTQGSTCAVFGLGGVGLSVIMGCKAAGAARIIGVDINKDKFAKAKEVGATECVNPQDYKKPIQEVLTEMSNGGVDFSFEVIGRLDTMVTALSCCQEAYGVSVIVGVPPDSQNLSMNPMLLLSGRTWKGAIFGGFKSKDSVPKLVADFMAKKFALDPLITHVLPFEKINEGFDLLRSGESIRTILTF

[2] = target: horse liver ADH1E S48A (Equus caballus, UniProt P00327, S49A); test: Steady-state kinetics, S48A enzyme; assay type: biochemical; details: pH 8.0, 25 °C; for Michaelis constant for coenzyme (Ka NAD+, Kq NADH): both substrates varied; for Ki: read-out: Inhibition constant for coenzyme (Kia NAD+, Kiq NADH)
horse liver ADH1E S48A, sequence (P00327 whole entry S49A): as the sequence (P00327 whole entry S49T) above, with T49A counted along it

[3] = target: T2, horse liver ADH1E F93A (Equus caballus, UniProt P00327, F94A); test: Steady-state kinetics, F93A enzyme; assay type: biochemical; details: for Michaelis constant for coenzyme (Ka NAD+, Kq NADH): both substrates varied; for Ki: read-out: Inhibition constant for coenzyme (Kia NAD+, Kiq NADH); for Ratio of V/Km for (R)- to (S)-enantiomers: enantioselectivity
T2 sequence (P00327 whole entry F94A): as the sequence (P00327 whole entry S49T) above, with T49S, F94A counted along it

[4] = target: T3, horse liver ADH1E S48T/F93A (Equus caballus, UniProt P00327, F94A/S49T); test: Steady-state kinetics, S48T/F93A enzyme; assay type: biochemical; details: for Michaelis constant for coenzyme (Ka NAD+, Kq NADH) / Ki / Turnover number (V1/Et ethanol oxidation, V2/Et acetaldehyde reduction): pH 8.0, 25 °C; for Michaelis constant for coenzyme (Ka NAD+, Kq NADH): both substrates varied; for Ki: read-out: Inhibition constant for coenzyme (Kia NAD+, Kiq NADH); for Increase of the R/S ratio (inversion of enantioselectivity) as compared to wild-type enzyme: S48T/F93A relative to wild-type; for Ratio of V/Km for (R)- to (S)-enantiomers: enantioselectivity
T3 sequence (P00327 whole entry S49T/F94A): as the sequence (P00327 whole entry S49T) above, with F94A counted along it

[5] = target: T2, horse liver ADH1E F93A; test: Transient; assay type: biochemical; details: for K m (transient reaction) / k max (transient oxidation): pH 8.0, 25 °C, 2 mM NAD+
[6] = target: T4, horse liver ADH1E (EqADH1E), wild-type (Equus caballus, UniProt P00327); details: pH 8.0, 25 °C; cited from earlier work
T4 sequence (P00327 whole entry): as the sequence (P00327 whole entry S49T) above, with T49S counted along it

[7] = target: T3, horse liver ADH1E S48T/F93A; test: Transient; assay type: biochemical; details: pH 8.0, 25 °C; 2 mM NAD+ (oxidation) or stoichiometric NADH (reduction)
Outline: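 Stopped-flow (three-syringe, 2.5 ms dead time) at 25 °C in 33 mM sodium phosphate, 0.25 mM EDTA, pH 8.0. Enzyme at 6–15 μN (active sites) was mixed with 2 mM NAD⁺ and varied alcohol (oxidation), or with NADH equal to the enzyme concentration and varied carbonyl compound (reduction). A328 bursts (Δε 5500 M⁻¹cm⁻¹) were fitted as first-order; rate constants were analysed against substrate concentration.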

[8] = target: T2, horse liver ADH1E F93A; details: cited from earlier work; for Substrate deuterium isotope effect on k max: value in brackets
[9] = target: T4, horse liver ADH1E (EqADH1E), wild-type; details: value in parentheses; cited from earlier work
[10] = target: T4, horse liver ADH1E (EqADH1E), wild-type; test: Steady-state kinetics, wild-type enzyme; assay type: biochemical; details: enantioselectivity
[11] = target: T1, horse liver ADH1E S48T; test: Inhibition of ethanol oxidation, S48T enzyme; assay type: biochemical
[12] = target: T2, horse liver ADH1E F93A; test: Inhibition of ethanol oxidation, F93A enzyme; assay type: biochemical
[13] = target: T3, horse liver ADH1E S48T/F93A; test: Inhibition of ethanol oxidation, S48T/F93A enzyme; assay type: biochemical
[14] = target: T4, horse liver ADH1E (EqADH1E), wild-type; details: cited from earlier work
[15] = target: T4, horse liver ADH1E (EqADH1E), wild-type; details: pH 8.5, 25 °C, cited from earlier work
[16] = competitive against ethanol, pH 8.0, 25 °C

NC(=O)C1=CN([C@@H]2O[C@H](COP(=O)(O)OP(=O)(O)OC[C@H]3O[C@@H](n4cnc5c(N)ncnc54)[C@H](O)[C@@H]3O)[C@@H](O)[C@H]2O)C=CC1 [NADH]
Michaelis constant for coenzyme (Ka NAD+, Kq NADH) [1]: 6.3 µM | Ki [1]: 0.57 µM | Michaelis constant for coenzyme (Ka NAD+, Kq NADH) [2]: 44 µM | Ki [2]: 21 µM | Michaelis constant for coenzyme (Ka NAD+, Kq NADH) ([3]; pH 8.0, 25 °C): 1.9 µM | Ki ([3]; pH 8.0, 25 °C): 0.036 µM | Michaelis constant for coenzyme (Ka NAD+, Kq NADH) [4]: 5.0 µM | Ki [4]: 0.054 µM | Rate constant for binding of NADH ([5]; transient kinetics, stated in a paragraph on the F93A and S48T/F93A enzymes): 1e+07 M⁻¹ s⁻¹ | Michaelis constant for coenzyme (Ka NAD+, Kq NADH) [6]: 5.8 µM

NC(=O)c1ccc[n+]([C@@H]2O[C@H](COP(=O)([O-])OP(=O)(O)OC[C@H]3O[C@@H](n4cnc5c(N)ncnc54)[C@H](O)[C@@H]3O)[C@@H](O)[C@H]2O)c1 [NAD^+]
Michaelis constant for coenzyme (Ka NAD+, Kq NADH) [1]: 11 µM | Ki [1]: 15 µM | Michaelis constant for coenzyme (Ka NAD+, Kq NADH) [2]: 200 µM | Ki [2]: 110 µM | Michaelis constant for coenzyme (Ka NAD+, Kq NADH) ([3]; pH 8.0, 25 °C): 3.3 µM | Ki ([3]; pH 8.0, 25 °C): 44 µM | Michaelis constant for coenzyme (Ka NAD+, Kq NADH) [4]: 4.4 µM | Ki [4]: 33 µM | Michaelis constant for coenzyme (Ka NAD+, Kq NADH) [6]: 3.9 µM

OCc1ccccc1 [Benzyl alcohol, benzyl alcohol]
K m (transient reaction) [7]: 15 mM | k max (transient oxidation or reduction) [7]: 78 s⁻¹ | k max (transient oxidation or reduction) [8]: 3.3 s⁻¹ | Substrate deuterium isotope effect on k max [8]: 4.0 | K m (transient reaction) [9]: 0.03 mM | k max (transient oxidation or reduction) [9]: 24 s⁻¹

CC(O)c1ccccc1 (stereo not shown) [sec-Phenethyl alcohol, sec-phenethyl alcohol]
Ratio of V/Km for (R)- to (S)-enantiomers [10]: 0.067 | Ratio of V/Km for (R)- to (S)-enantiomers [3]: 0.34 | Increase of the R/S ratio (inversion of enantioselectivity) as compared to wild-type enzyme [4]: 190 fold | Ratio of V/Km for (R)- to (S)-enantiomers [4]: 13.

OCC(F)(F)F [trifluoroethanol, 2,2,2-trifluoroethanol]
Ki [11]: 98 µM | Ki [12]: 53 µM | Ki [13]: 600 µM | Type of inhibition [13]: uncompetitive inhibitor against varied concentrations of NAD^+ | Ki [14, 16]: 8.4 µM

O=Cc1ccccc1 [Benzaldehyde, benzaldehyde]
K m (transient reaction) [7]: 0.26 mM | k max (transient oxidation or reduction) [7]: 0.67 s⁻¹ | k max (transient oxidation or reduction) [8]: 2.2 s⁻¹ | Substrate deuterium isotope effect on k max [8]: 3.4 | K m (transient reaction) [9]: 0.49 mM | k max (transient oxidation or reduction) [9]: 320 s⁻¹

CCO [ethanol]
Turnover number (V1/Et ethanol oxidation, V2/Et acetaldehyde reduction) [1]: 1.7 s⁻¹ | Turnover number (V1/Et ethanol oxidation, V2/Et acetaldehyde reduction) [2]: 0.01 s⁻¹ | Catalytic efficiency (V1/EtKb, V2/EtKp) ([3]; pH 8.0, 25 °C): 1.7 mM⁻¹ s⁻¹ | Turnover number (V1/Et ethanol oxidation, V2/Et acetaldehyde reduction) ([3]; pH 8.0, 25 °C): 0.35 s⁻¹ | Turnover number (V1/Et ethanol oxidation, V2/Et acetaldehyde reduction) [4]: 0.29 s⁻¹ | K m (transient reaction) [7]: 38 mM | k max (transient oxidation or reduction) [7]: 72 s⁻¹ | K m (transient reaction) [5]: 26 mM | k max (transient oxidation) [5]: 22 s⁻¹ | Catalytic efficiency (V1/EtKb, V2/EtKp) [6]: 10 mM⁻¹ s⁻¹ | Turnover number (V1/Et ethanol oxidation, V2/Et acetaldehyde reduction) [6]: 3.5 s⁻¹ | K m (transient reaction) [9]: 4.1 mM | k max (transient oxidation or reduction) [9]: 180 s⁻¹

CCC(C)=O [2-Butanone, 2-butanone]
Km ([4]; ketone reduction, 0.1 mM NADH): 12.7 ± 0.9 mM | V2/Et ([4]; ketone reduction, 0.1 mM NADH): 0.081 ± 0.002 s⁻¹ | K m (transient reaction) [7]: 29 mM | k max (transient oxidation or reduction) [7]: 0.14 s⁻¹ | k max (transient oxidation or reduction) [9]: 0.12 s⁻¹ | Binding rate constant k−6 ([15]; (pro-R)-2-butanone pathway): 6.5 M⁻¹ s⁻¹ | Dissociation rate constant k6 ([15]; (pro-R)-2-butanone pathway): 4.3 s⁻¹ | Binding rate constant k−6 ([15]; (pro-S)-2-butanone pathway): 180 M⁻¹ s⁻¹ | Dissociation rate constant k6 ([15]; (pro-S)-2-butanone pathway): 2.5 s⁻¹

CCC(C)O (stereo not shown) [2-Butanol, 2-butanol]
Ratio of V/Km for (R)- to (S)-enantiomers [10]: 0.45 | Ratio of V/Km for (R)- to (S)-enantiomers [1]: 0.88 | Ratio of V/Km for (R)- to (S)-enantiomers [3]: 1.1 | Increase of the R/S ratio (inversion of enantioselectivity) as compared to wild-type enzyme [4]: 10 fold | Ratio of V/Km for (R)- to (S)-enantiomers [4]: 4.3

c1cn[nH]c1 [Pyrazole, pyrazole]
Type of inhibition [13]: competitive inhibitor against varied concentrations of ethanol | Ki [13, 16]: 8.1 µM | Ki [14]: 0.2 µM

OCc1c(F)c(F)c(F)c(F)c1F [pentafluorobenzyl alcohol, 2,3,4,5,6-pentafluorobenzyl alcohol]
Ki [11]: 740 µM | Ki [12]: 51 µM | Ki [13]: > 10000 µM | Ki [14, 16]: 0.52 µM

CC[C@@H](C)O [(R)-2-Butanol, (R)-2-butanol]
K m (transient reaction) [7]: 26 mM | k max (transient oxidation or reduction) [7]: 130 s⁻¹ | K m (transient reaction) [5]: 1.2 mM | k max (transient oxidation) [5]: 44 s⁻¹ | k max (transient oxidation or reduction) [9]: 15 s⁻¹

CC=O [acetaldehyde]
Turnover number (V1/Et ethanol oxidation, V2/Et acetaldehyde reduction) [1]: 20 s⁻¹ | Turnover number (V1/Et ethanol oxidation, V2/Et acetaldehyde reduction) [2]: 0.29 s⁻¹ | Turnover number (V1/Et ethanol oxidation, V2/Et acetaldehyde reduction) ([3]; pH 8.0, 25 °C): 20 s⁻¹ | Turnover number (V1/Et ethanol oxidation, V2/Et acetaldehyde reduction) [4]: 35 s⁻¹ | K m (transient reaction) [7]: 150 mM | k max (transient oxidation or reduction) [7]: 58 s⁻¹ | Turnover number (V1/Et ethanol oxidation, V2/Et acetaldehyde reduction) [6]: 47 s⁻¹ | K m (transient reaction) [9]: 2.1 mM | k max (transient oxidation or reduction) [9]: 390 s⁻¹

CCCCCCC(C)O (stereo not shown) [2-Octanol, 2-octanol]
Ratio of V/Km for (R)- to (S)-enantiomers [10]: 0.0034 | Ratio of V/Km for (R)- to (S)-enantiomers [1]: 0.023 | Ratio of V/Km for (R)- to (S)-enantiomers [3]: 0.62 | Increase of the R/S ratio (inversion of enantioselectivity) as compared to wild-type enzyme [4]: 590 fold | Ratio of V/Km for (R)- to (S)-enantiomers [4]: 2.0

OCC(F)(F)C(F)(F)C(F)(F)F [heptafluorobutanol]
Ki [13, 16]: 53 µM | Ki [14]: 5.3 µM

CC[C@H](C)O [(S)-2-Butanol, (S)-2-butanol]
K m (transient reaction) [7]: 4.9 mM | k max (transient oxidation or reduction) [7]: 16 s⁻¹ | K m (transient reaction) [5]: 1.3 mM | k max (transient oxidation) [5]: 29 s⁻¹ | k max (transient oxidation or reduction) [9]: 2.5 s⁻¹
